{"source": "paper PMC3158287", "about": "(Nature chemical biology, 2011)", "key": {"[1]": {"test_system": "human cancer cell lines", "details": "cited from earlier work"}, "[2]": {"molecular_target": "T1, OSBP (Homo sapiens, UniProt P22059)", "T1 sequence (P22059 1-807)": "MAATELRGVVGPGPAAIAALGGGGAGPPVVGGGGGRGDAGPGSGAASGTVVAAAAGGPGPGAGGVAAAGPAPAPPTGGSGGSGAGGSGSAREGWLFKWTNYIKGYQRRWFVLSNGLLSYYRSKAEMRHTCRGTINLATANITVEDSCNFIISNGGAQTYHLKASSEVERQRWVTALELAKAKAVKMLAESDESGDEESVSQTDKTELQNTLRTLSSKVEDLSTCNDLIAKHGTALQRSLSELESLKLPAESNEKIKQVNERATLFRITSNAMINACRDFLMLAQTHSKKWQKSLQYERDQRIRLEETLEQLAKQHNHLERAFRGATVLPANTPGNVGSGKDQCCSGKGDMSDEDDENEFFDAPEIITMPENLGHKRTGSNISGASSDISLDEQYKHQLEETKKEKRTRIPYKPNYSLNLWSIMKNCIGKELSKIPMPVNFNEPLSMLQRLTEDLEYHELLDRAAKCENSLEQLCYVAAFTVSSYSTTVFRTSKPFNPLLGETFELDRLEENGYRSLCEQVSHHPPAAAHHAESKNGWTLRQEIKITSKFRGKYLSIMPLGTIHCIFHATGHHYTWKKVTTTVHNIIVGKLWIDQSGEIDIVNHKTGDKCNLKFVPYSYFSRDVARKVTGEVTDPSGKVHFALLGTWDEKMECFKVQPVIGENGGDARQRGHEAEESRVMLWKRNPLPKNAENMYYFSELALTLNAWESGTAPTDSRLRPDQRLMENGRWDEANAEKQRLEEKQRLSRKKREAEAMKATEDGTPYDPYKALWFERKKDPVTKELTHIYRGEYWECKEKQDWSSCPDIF", "test": "OSBP localization by immunofluorescence microscopy, A549", "type": "cell-based", "details": "A549 cells", "method_in_brief": "(§1)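 Cells on coverslips were grown 72 h, then given test compound or vehicle (4 h for HCT-116). They were fixed 10 min in 3.7% formaldehyde/PBS and permeabilised 5 min in 0.5% Triton X-100. Blocking used Image-iT FX, then 1% BSA/PBS. Rabbit anti-OSBP (N-terminus) and mouse anti-p230 were applied overnight at 4 °C, then Alexa Fluor secondaries for 60 min with Hoechst 33258. Imaging was by confocal microscopy.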"}, "[3]": {"test_system": "HCT-116 cells", "test": "Suppression of antiproliferative activity by 25-OHC coadministration", "type": "cell-based, human", "details": "HCT-116 and HeLa cell lines", "method_in_brief": "(§2)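 HCT-116 p21+/+ and p21−/− cells were seeded in 96-well plates and rested 24 h. A time-zero plate was read with CellTiter-Blue (resazurin) after 90 min at 37 °C, fluorescence 544 nm ex / 590 nm em. Serially diluted test compound was added as 4× solution. Viability was re-read at 48 h and GI50 derived. For coadministration, 10 μM 25-OHC was added with test compound at 250 nM or 10 nM.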"}, "[4]": {"test_system": "HeLa cells overexpressing wild-type OSBP", "test": "Overexpression-viability assay, wild-type OSBP-Myc-His", "type": "cell-based, human", "details": "48 h, versus lacZ"}, "[5]": {"test_system": "HeLa cells overexpressing ORP4L", "test": "Overexpression-viability assay, ORP4L-Myc-His", "type": "cell-based, human", "details": "48 h, versus lacZ"}, "[6]": {"test_system": "HCT-116 p21^−/− cells stably transfected with shOSBP or shNT", "test": "OSBP shRNA knockdown and dose-shift experiment", "type": "cell-based, human", "details": "72 h", "method_in_brief": "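HCT-116 p21−/− cells were stably transfected with OSBP-targeting or nontargeting shRNA in the pSIREN-RetroQ vector. […] Values are mean ± s.d. of 3–4 experiments, compared with shNT cells by two-tailed Student's t-test.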"}, "[7]": {"test_system": "sphingomyelin biosynthesis in CHO-K1 cells", "test": "Sphingomyelin biosynthesis, [3H]serine pulse labeling, CHO-K1", "type": "cell-based, Chinese hamster"}, "[8]": {"molecular_target": "T2, OSBP-Myc-His (Homo sapiens, UniProt P22059)", "T2 sequence (P22059 1-807)": "T1 sequence (P22059 1-807)", "test": "[3H]25-OHC charcoal-dextran binding assay, wild-type OSBP-Myc-His"}, "[9]": {"molecular_target": "T3, ORP4L-Myc-His (Homo sapiens, UniProt Q969R2)", "T3 sequence (Q969R2 1-916)": "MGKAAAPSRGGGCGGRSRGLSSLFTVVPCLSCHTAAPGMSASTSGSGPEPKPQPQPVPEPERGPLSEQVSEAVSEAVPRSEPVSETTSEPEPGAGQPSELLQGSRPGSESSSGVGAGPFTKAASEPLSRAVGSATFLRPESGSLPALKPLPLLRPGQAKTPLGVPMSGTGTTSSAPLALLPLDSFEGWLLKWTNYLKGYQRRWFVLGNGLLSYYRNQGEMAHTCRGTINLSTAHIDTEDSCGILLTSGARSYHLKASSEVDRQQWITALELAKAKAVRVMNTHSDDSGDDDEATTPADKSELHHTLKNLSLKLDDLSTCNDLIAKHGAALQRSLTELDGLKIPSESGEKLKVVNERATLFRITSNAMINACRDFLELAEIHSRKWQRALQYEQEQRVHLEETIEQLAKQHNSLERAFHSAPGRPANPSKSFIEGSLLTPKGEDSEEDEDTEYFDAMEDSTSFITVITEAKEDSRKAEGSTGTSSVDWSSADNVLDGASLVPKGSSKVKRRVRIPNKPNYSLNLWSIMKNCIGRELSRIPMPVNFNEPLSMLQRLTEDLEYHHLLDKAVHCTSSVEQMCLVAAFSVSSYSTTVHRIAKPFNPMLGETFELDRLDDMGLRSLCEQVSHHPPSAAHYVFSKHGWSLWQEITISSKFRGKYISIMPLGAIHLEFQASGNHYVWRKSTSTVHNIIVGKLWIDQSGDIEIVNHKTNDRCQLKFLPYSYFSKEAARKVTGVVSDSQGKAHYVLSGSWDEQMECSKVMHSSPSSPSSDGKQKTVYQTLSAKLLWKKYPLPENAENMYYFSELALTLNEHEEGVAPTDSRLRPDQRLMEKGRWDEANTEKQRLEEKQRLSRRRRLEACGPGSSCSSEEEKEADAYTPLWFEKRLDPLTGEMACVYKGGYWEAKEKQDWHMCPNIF", "test": "[3H]25-OHC charcoal-dextran binding assay, ORP4L-Myc-His"}, "[10]": {"test_system": "HCT-116 p21^−/− cells", "test": "Cell viability assay, HCT-116 p21-/-", "type": "cell-based, human", "details": "GI50 after 48 h", "method_in_brief": "as §2"}, "[11]": {"molecular_target": "T1, OSBP", "test": "OSBP localization by immunofluorescence microscopy, HCT-116", "type": "cell-based", "details": "HCT-116 cells, 4 h; 5 μM schweinfurthin A, 10 nM OSW-1, 20 nM cephalostatin 1", "method_in_brief": "as §1"}, "[12]": {"molecular_target": "T1, OSBP", "test": "OSBP protein levels by western blotting", "type": "cell-based", "details": "HCT-116 cells; 25-OHC 10 μM", "method_in_brief": "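HCT-116 cells were treated with test compound at 50 nM or 10 nM over a time course including 24 h. Some samples also received proteasome inhibitor MG-132 or lactacystin. OSBP was measured by western blotting with polyclonal rabbit anti-OSBP (N-terminus) antibody. Data are n = 3, compared with vehicle-treated cells by two-tailed Student's t-test.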"}}, "note": "Peptide text beside a SMILES is read from it. * marks the point of attachment. Cbz = O=C(OCc1ccccc1)*"}
{"smiles": "COc1cc(/C=C/c2cc(O)c(C/C=C(\\C)CCC=C(C)C)c(O)c2)cc2c1O[C@]1(C)C[C@@H](O)[C@@H](O)C(C)(C)[C@H]1C2", "note": "[schweinfurthin B]", "values": [{"measurement": "GI50 (half-maximal inhibitory concentration)", "setting": "[1]", "value": "nanomolar range"}, {"measurement": "OSBP localization", "setting": "[2]", "value": "perinuclear OSBP staining similar to that seen with 25-OHC"}]}
{"smiles": "C[C@H]1CCC/C=C/[C@@H]2C[C@H](O)C[C@H]2[C@H](O)/C=C/C(=O)O1", "note": "[brefeldin A, reference compound]", "values": [{"measurement": "Effect of 25-OHC coadministration on antiproliferative activity", "setting": "[3]", "value": "did not affect"}]}
{"smiles": "CC(=O)O[C@H]1C(=O)[C@@]2(C)[C@H]([C@H](OC(=O)c3ccccc3)[C@]3(O)C[C@H](OC(=O)[C@H](O)[C@@H](NC(=O)c4ccccc4)c4ccccc4)C(C)=C1C3(C)C)[C@]1(OC(C)=O)CO[C@@H]1C[C@@H]2O", "note": "[taxol, reference compound]", "values": [{"measurement": "Desensitization factor by OSBP overexpression (relative GI30)", "setting": "[4]", "value": "not affected"}, {"measurement": "Effect of 25-OHC coadministration on antiproliferative activity", "setting": "[3]", "value": "did not affect"}, {"measurement": "Desensitization factor by ORP4L overexpression (relative GI30)", "setting": "[5]", "value": "not affected"}, {"measurement": "Sensitization by OSBP shRNA knockdown (GI50 shift shOSBP vs shNT)", "setting": "[6]", "value": "not affected"}, {"measurement": "Inhibition of sphingomyelin biosynthesis (control cytotoxic / ER stress agents)", "setting": "[7]", "value": "did not occur"}]}
{"smiles": "CC1C2C(CC3C4CCC5Cc6nc7c(nc6CC5(C)C4CC(O)C32C)CC2CC(O)C3C4=CC5OC6(CCC(C)(O)CO6)C(C)C5(O)C4(C)C(O)CC3C2(C)C7)OC12CCC(C)(C)O2", "note": "(stereo not shown) [ritterazine B]", "values": [{"measurement": "Ki", "setting": "[8]", "value": "0.028 ± 0.004", "unit": "µM"}, {"measurement": "Ki", "setting": "[9]", "value": "> 0.36", "unit": "µM"}, {"measurement": "p21^−/− selectivity of growth inhibition (HCT-116 p21^−/− versus wild-type)", "setting": "[10]", "value": "selectively growth-inhibitory"}, {"measurement": "GI50 (half-maximal inhibitory concentration)", "setting": "[1]", "value": "nanomolar range"}, {"measurement": "OSBP localization", "setting": "[11]", "value": "This effect was also observed"}]}
{"smiles": "CC(C)C[C@@H](C=O)NC(=O)[C@H](CC(C)C)NC(=O)[C@H](CC(C)C)NC(=O)OCc1ccccc1", "note": "[MG-132, reference compound] (Cbz-Leu-Leu-Leu-aldehyde)", "values": [{"measurement": "Effect on OSBP levels (compound alone)", "setting": "[12]", "value": "did not affect OSBP concentrations"}]}
{"smiles": "CC(=O)N[C@@H](CSC(=O)[C@]1([C@@H](O)C(C)C)NC(=O)[C@H](C)[C@@H]1O)C(=O)O", "note": "[lactacystin, reference compound]", "values": [{"measurement": "Effect on OSBP levels (compound alone)", "setting": "[12]", "value": "did not affect OSBP concentrations"}]}
{"smiles": "C/C=C(/C)C(=O)O[C@H]1C(C)=C2[C@H]([C@@H]1OC(=O)CCCCCCC)[C@@](C)(OC(C)=O)C[C@H](OC(=O)CCC)[C@@]1(O)[C@H]2OC(=O)[C@@]1(C)O", "note": "[thapsigargin]", "values": [{"measurement": "Inhibition of sphingomyelin biosynthesis (control cytotoxic / ER stress agents)", "setting": "[7]", "value": "did not occur"}]}
